{"data": "Experimental data gathered from unrelated publications", "target": "Serine/threonine-protein kinase DCLK2 (DCLK2, Homo sapiens, UniProt Q8N568)", "One construct used (Q8N568 1-766)": "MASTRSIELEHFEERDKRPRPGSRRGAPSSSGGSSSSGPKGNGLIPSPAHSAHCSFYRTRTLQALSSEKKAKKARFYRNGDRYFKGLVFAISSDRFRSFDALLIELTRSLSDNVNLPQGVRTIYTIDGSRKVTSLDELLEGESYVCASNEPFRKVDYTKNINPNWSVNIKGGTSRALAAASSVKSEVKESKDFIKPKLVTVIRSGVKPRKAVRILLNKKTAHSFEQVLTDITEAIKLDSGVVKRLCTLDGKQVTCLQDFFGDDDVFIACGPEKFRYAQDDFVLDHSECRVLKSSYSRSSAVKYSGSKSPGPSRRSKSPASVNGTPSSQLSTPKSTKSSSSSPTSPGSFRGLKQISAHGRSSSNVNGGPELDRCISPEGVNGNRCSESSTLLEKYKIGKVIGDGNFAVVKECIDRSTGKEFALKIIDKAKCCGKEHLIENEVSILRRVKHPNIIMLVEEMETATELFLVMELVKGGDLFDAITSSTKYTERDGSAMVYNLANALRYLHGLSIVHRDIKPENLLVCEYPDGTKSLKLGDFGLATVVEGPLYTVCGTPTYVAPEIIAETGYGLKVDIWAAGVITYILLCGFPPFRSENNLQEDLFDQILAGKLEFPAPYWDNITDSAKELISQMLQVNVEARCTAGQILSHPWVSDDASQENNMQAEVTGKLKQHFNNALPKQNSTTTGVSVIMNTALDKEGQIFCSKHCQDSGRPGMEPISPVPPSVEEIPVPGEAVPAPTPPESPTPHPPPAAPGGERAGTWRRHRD", "note": "Protocols differ between the studies behind these lines."}
{"SMILES": "CNC(=O)[C@@H]1CC[C@@H](n2c(-c3ccc4cnccc4c3)nc3ccc(C(=O)NCc4cccc(C(N)=O)c4)cc32)C1", "observed": "binding", "technique": "competition with immobilised ligand", "tested at": "1 µM", "remaining binding": "100%"}
{"SMILES": "CCOCCn1cc(C(=O)Nc2ccc(-n3nc(-c4cccnc4)cc3C(F)(F)F)cn2)ccc1=O", "observed": "cell-free assay", "technique": "competition with immobilised ligand", "tested at": "1 µM", "remaining binding": "89%"}
{"SMILES": "COc1cnc(Nc2cccc(S(N)(=O)=O)c2)nc1N1CCN(c2ccccc2)CC1", "observed": "binding", "technique": "competition with immobilised ligand", "tested at": "1 µM", "remaining binding": "92%"}
{"SMILES": "Cc1cnc(Nc2ccc(C(=O)N3CCC(N4CCCC4)CC3)cc2)nc1-c1cc2ccccc2s1", "observed": "binding", "technique": "competition with immobilised ligand", "tested at": "1 µM", "remaining binding": "100%"}
{"SMILES": "FC(F)(F)Oc1cccc(-c2cnc3ccc(-c4ccncc4)nn23)c1", "observed": "cell-free assay", "technique": "competition with immobilised ligand", "tested at": "5 µM", "remaining binding": "100%"}
{"SMILES": "C=CC(=O)N1CCC(C(=O)NCC(=O)N2CCN(c3nc(-c4cnc(N)nc4C(F)F)nc(N4CCOCC4)n3)CC2)CC1", "observed": "binding", "technique": "competition with immobilised ligand", "tested at": "1 µM", "remaining binding": "98%"}
{"SMILES": "F[C@@H]1CCN(c2nccc(-c3cnn4ncccc34)n2)C1", "observed": "binding", "tested at": "1 µM", "remaining binding": "88%"}
{"SMILES": "O=C(NCC1CCOCC1)c1n[nH]cc1NC(=O)c1c(F)cccc1F", "observed": "binding", "technique": "competition with immobilised ligand", "tested at": "1 µM", "remaining binding": "100%"}
{"SMILES": "CNCc1ccccc1-c1csc([C@H](C)Nc2nc(C)nc3cc(OC)c(OC)cc23)c1", "observed": "cell-free assay", "technique": "competition with immobilised ligand", "tested at": "1 µM", "remaining binding": "100%"}
{"SMILES": "Cc1cnn2ncc(-c3ccnc(N(C)C)n3)c2c1", "observed": "binding", "tested at": "1 µM", "remaining binding": "100%"}
{"SMILES": "NS(=O)(=O)c1cc(NC(=O)Cc2ccccc2)ccc1Oc1cccc(Cl)c1", "observed": "cell-free assay", "technique": "competition with immobilised ligand", "tested at": "1 µM", "remaining binding": "99%"}
{"SMILES": "COc1cc(C(=O)N2CCC(N3CCN(C)CC3)CC2)ccc1Nc1ncc2c(n1)N(C)c1ccccc1C(=O)N2C", "observed": "binding", "technique": "competition with immobilised ligand", "tested at": "10 µM", "remaining binding": "0.45%"}
{"SMILES": "CC1CCCN1c1nccc(-c2cnn3ncccc23)n1 (stereo not shown)", "observed": "binding", "tested at": "1 µM", "remaining binding": "100%"}
{"SMILES": "O=C(c1ccc(Nc2nccc(-c3cc4ccccc4s3)n2)cc1)N1CCC(N2CCCC2)CC1", "observed": "binding", "technique": "competition with immobilised ligand", "tested at": "1 µM", "remaining binding": "97%"}
{"SMILES": "c1cncc(-c2cccc(Nc3nccc(NC4CCCCC4)n3)c2)c1", "observed": "binding", "technique": "competition with immobilised ligand", "tested at": "10 µM", "remaining binding": "100%"}
{"SMILES": "CCOC(=O)c1cc2cc(-c3cc(C(=O)NCc4ccc(C(=O)O)cc4)nn3C)ccc2[nH]1", "observed": "cell-free assay", "technique": "competition with immobilised ligand", "tested at": "0.1 µM", "remaining binding": "100%"}
{"SMILES": "CN(c1nccc(-c2cnn3ncccc23)n1)C1CC1", "observed": "binding", "tested at": "1 µM", "remaining binding": "100%"}
{"SMILES": "O=C1NC(c2ccccn2)Sc2ccccc21 (stereo not shown)", "observed": "cell-free assay", "technique": "competition with immobilised ligand", "tested at": "1 µM", "remaining binding": "92%"}
{"SMILES": "O=C(NCCCN1CCOCC1)c1ccc(Nc2nccc(-c3cc4ccccc4s3)n2)cc1", "observed": "binding", "technique": "competition with immobilised ligand", "tested at": "1 µM", "remaining binding": "98%"}
